Test results from PMC3428850 (Molecular cancer therapeutics, 2012).

Experiments:
PI-3K = assay: PI-3K-dependent AKT phosphorylation; assay type: cell-based, human; details: read-out: IC50 PI-3K-mediated AKT phosphorylation; MCF7 cells, IGF-1 stimulated
In short: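 MCF7 cells in RPMI 1640/10% FBS. Exposed to a concentration range of test compound for 1 h, then 50 ng/ml IGF-1 for 30 min. Western blot of AKT Ser473 relative to total AKT. Rise above unstimulated baseline in treated cells expressed as % of the rise in control cells. Mean of three independent experiments fitted to a sigmoidal dose-response curve for IC50.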

MDA-MB-231 cells = assay: clonogenic survival assay; assay type: cell-based, human
In short: (§1)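 Cells in RPMI 1640/10% FBS were exposed in 6-well plates for 16 h to etoposide or doxorubicin with or without test compound (1 μM), or to test compound alone. Cells then harvested and reseeded in drug-free medium. Colonies stained with crystal violet after 10-14 days and counted automatically. Fold enhancement = survival with cytotoxic alone / survival with cytotoxic + 1 μM test compound. Means ± SD, n = 3.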

T47D cells = assay: clonogenic survival assay; assay type: cell-based, human
In short: as §1

MCF7 cells = assay: clonogenic survival assay; assay type: cell-based, human
In short: as §1

SW620 cells = assay: clonogenic survival assay; assay type: cell-based, human
M059J cells = assay: clonogenic survival assay, DNA-PKcs-deficient cells; assay type: cell-based, human; details: clonogenic survival
In short: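 Human glioblastoma M059J cells (DNA-PKcs-deficient) and M059-Fus-1 cells (chromosome 8 transfected; G-418 200 μg/ml) in DMEM/10% FBS. Etoposide or doxorubicin alone or with 1 μM test compound, or test compound alone, for 16 h. Reseeded drug-free. Crystal violet colony counts after 10-14 days. Fold enhancement as survival ratio. Means ± SD, n = 3.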

LoVo cells = assay: clonogenic survival assay; assay type: cell-based, human
In short: as §1

SW620 xenografts = assay: anti-tumour efficacy study, SW620 xenografts; assay type: in vivo, mice
In short: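 Female athymic CD1-nu/nu mice with s.c. SW620, n = 5/group, treated once tumours were palpable (~5 × 5 mm, day 8-10). Controls: saline i.p. daily. Test compound 10 mg/kg i.p. for 5 days. Etoposide phosphate 11.35 mg/kg i.p. (10 mg/kg etoposide) daily × 5. Combination: test compound i.p. once or twice daily × 5, first dose just before etoposide. Caliper volume a²×b/2; median RTV (day 0 = 1); time to RTV4.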

MCF7 xenografts = assay: anti-tumour efficacy study, MCF7 xenografts; assay type: in vivo; details: MCF7 tumour-bearing mice
V3 cells = assay: clonogenic survival assay, DNA-PKcs-deficient cells; assay type: cell-based, Chinese hamster; details: clonogenic survival
In short: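 Chinese hamster ovary V3 cells (DNA-PKcs-deficient) and V3-YAC cells (human DNA-PKcs on YAC; kept under G-418 500 μg/ml) in RPMI 1640/10% FBS. Etoposide alone or with 1 μM test compound, or test compound alone, for 16 h. Reseeded drug-free. Crystal violet colony counts after 10-14 days. Fold enhancement as survival ratio. Means ± SD of 3 independent experiments.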

[1] = 100 nM doxorubicin with or without 1 μM KU-0060648, 16 hr
[2] = 1 μM etoposide with or without 1 μM KU-0060648, 16 hr

O=c1cc(N2CCOCC2)oc2c(-c3cccc4c3sc3ccccc34)cccc12 [NU7441, reference compound]
IC50 (PI-3K): 3.9 ± 3.5 µM

COc1cccc2c1C(=O)c1c(O)c3c(c(O)c1C2=O)C[C@@](O)(C(=O)CO)C[C@@H]3O[C@H]1C[C@H](N)[C@H](O)[C@H](C)O1 [doxorubicin, reference compound]
survival (clonogenic) (MDA-MB-231 cells; MDA-MB-231, 100 nM doxorubicin with or without 1 μM KU-0060648, 16 hr): 1.8±0.6 | survival (clonogenic) (T47D cells; [1]): 9.0±3.2 | survival (clonogenic) (MCF7 cells; MCF7, 100 nM doxorubicin with or without 1 μM KU-0060648, 16 hr): 42.3±13 | survival (clonogenic) (SW620 cells; SW620, 100 nM doxorubicin with or without 1 μM KU-0060648, 16 hr): 0.06±0.06 | fold more sensitive, DNA-PKcs-deficient M059J versus M059-Fus-1 cells (M059J cells): approximately 23 fold | survival (clonogenic) (LoVo cells; [1]): 1.4±0.9

COc1cc([C@@H]2c3cc4c(cc3[C@@H](O[C@@H]3O[C@@H]5CO[C@@H](C)O[C@H]5[C@H](O)[C@H]3O)[C@H]3COC(=O)[C@H]23)OCO4)cc(OC)c1OP(=O)(O)O [etoposide phosphate, reference compound]
maximum body weight loss (SW620 xenografts; SW620 tumour-bearing mice): no body weight loss | time to RTV4 (median) (SW620 xenografts; SW620 xenografts, single agent or combination with once daily KU-0060648): 6.5 days | maximum body weight loss (MCF7 xenografts): 3%

COc1cc([C@@H]2c3cc4c(cc3[C@@H](O[C@@H]3O[C@@H]5CO[C@@H](C)O[C@H]5[C@H](O)[C@H]3O)[C@H]3COC(=O)[C@H]23)OCO4)cc(OC)c1O [etoposide, reference compound]
survival (clonogenic) (MDA-MB-231 cells; MDA-MB-231, 1 μM etoposide with or without 1 μM KU-0060648, 16 hr): 16±10 | survival (clonogenic) (T47D cells; [2]): 24±4 | fold more sensitive, DNA-PKcs-deficient V3 versus V3-YAC cells (V3 cells): approximately 3 fold | survival (clonogenic) (MCF7 cells; MCF7, 1 μM etoposide with or without 1 μM KU-0060648, 16 hr): 23±9 | survival (clonogenic) (SW620 cells; SW620, 1 μM etoposide with or without 1 μM KU-0060648, 16 hr): 4.7±2.0 | fold more sensitive, DNA-PKcs-deficient M059J versus M059-Fus-1 cells (M059J cells): approximately 2.5 fold | survival (clonogenic) (LoVo cells; [2]): 3.5±0.5
